High-throughput results from PubChem BioAssay.
PvdQ acylase: P. aeruginosa PvdQ acylase inhibitors, primary screen, biochemical, fluorescence, plate reader and imaging, single point; AID 488965, 2010; inhibition, % at 10 µM; PvdQ acylase [Pseudomonas aeruginosa LESB58]; hit rate 0.063% among 340,000; purified PvdQ acylase; in the data active = inhibition above about 30%, passing the limit was not always enough; inconclusive = no clear call, values can overlap the other calls;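 also: 0% = vehicle neutral wells and 100% = reference inhibitor wells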
CAL PDZ FP-1: untagged CAL PDZ binding inhibitors, primary screen, biochemical, fluorescence polarization, HTS | inhibition, % at 24.9 µM | purified CAL PDZ, TMR-peptide fluorescence polarization, 1 h | Golgi-associated PDZ and coiled-coil motif-containing protein (Homo sapiens), Q9HD26 | hit rate 0.92% among 300,000;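 active = mean inhibition of at least 30% with at least half of replicates also reaching 30%; inconclusive = no clear call, values can overlap the other calls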;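 also: 0% = DMSO neutral control and 100% = excess unlabeled competitor peptide PRC23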
TbMetRS inhib: T. brucei MetRS inhibitors, primary screen, biochemical, luminescence; methionyl-tRNA synthetase (Trypanosoma brucei brucei); hit rate 0.4% among 360,000; purified T. brucei MetRS, ATP depletion, Kinase-Glo luminescence; inhibition, % at 11.9 µM; AID 624268, 2012;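 active = inhibition above a per-plate cutoff of the control wells' mean inhibition plus 3 SD, cut at about 5.5% in these data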;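 also: 0% = DMSO wells median and 100% = median of wells with control inhibitor compound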
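Measured by: Kinase-Glo luciferase luminescence reporting remaining unconsumed ATP. Material: purified T. brucei MetRS enzyme. Doses: 11.9 µM compound single dose, 0.9% DMSO. Medium: HEPES buffer containing pyrophosphatase, BSA, spermine, DTT. Times: 15 min preincubation, 2 h reaction, all 25 °C. Reagent: methionine, ATP and bulk E. coli tRNA.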
CDK5 inh: inhibitors of human CDK5/p35 kinase, primary screen, biochemical, single concentration. Cyclin-dependent kinase 5 (Homo sapiens) + Cyclin-dependent kinase 5 activator 1 (Homo …. Recombinant CDK5/p35, ADP-Glo luminescence, 60 min. inhibition, % at 10 µM. hit rate 0.01% among 330,000. AID 488839, 2010;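 active = highest replicate inhibition of at least 50% and at least 75% of replicates reaching 50%; inconclusive = only one of the two criteria met; inactive = both criteria failed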;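 also: plate controls were DMSO neutral control for no effect and GW8510 at 10 µM for full effect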
Target sequence (Q00535 whole entry, looked up): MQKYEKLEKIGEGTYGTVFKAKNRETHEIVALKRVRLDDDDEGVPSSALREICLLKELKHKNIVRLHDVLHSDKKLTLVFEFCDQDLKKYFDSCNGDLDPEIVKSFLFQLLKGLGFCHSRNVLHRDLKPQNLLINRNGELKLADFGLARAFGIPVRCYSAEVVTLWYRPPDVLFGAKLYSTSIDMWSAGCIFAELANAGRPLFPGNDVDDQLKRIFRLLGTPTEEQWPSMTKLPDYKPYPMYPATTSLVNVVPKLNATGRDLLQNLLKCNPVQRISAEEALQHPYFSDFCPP
Target sequence (Q15078 whole entry, looked up): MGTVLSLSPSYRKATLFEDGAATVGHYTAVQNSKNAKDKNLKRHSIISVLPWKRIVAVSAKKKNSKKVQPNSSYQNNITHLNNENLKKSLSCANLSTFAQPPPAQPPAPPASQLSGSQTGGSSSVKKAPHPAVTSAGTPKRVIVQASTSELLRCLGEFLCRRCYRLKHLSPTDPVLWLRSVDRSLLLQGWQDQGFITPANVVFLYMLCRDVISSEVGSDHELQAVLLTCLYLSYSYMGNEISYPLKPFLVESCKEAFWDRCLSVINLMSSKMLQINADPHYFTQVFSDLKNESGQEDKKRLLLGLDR
CAL PDZ FP-2: CAL PDZ peptide-binding inhibitors, primary screen, biochemical, fluorescence polarization, Cer-tagged CAL PDZ, HTS; Golgi-associated PDZ and coiled-coil motif-containing protein (Homo sapiens), Q9HD26; purified CAL PDZ, TMR-peptide fluorescence polarization, 1 h; inhibition, % at 20 µM; hit rate 0.02% among 330,000; AID 504414, 2011;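 active = highest replicate inhibition of at least 40%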;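 also: plate controls were DMSO neutral control wells for no effect and unlabeled competitor peptide control wells for full effect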
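material = purified tagged CAL PDZ domain construct (CerCALP) | buffer or medium = sodium phosphate/NaCl buffer pH 7.4 with TCEP, IgG, Thesit | reagent = TMR-labelled reporter peptide T*-PRC34 bound in PDZ groove | incubation = 1 h room-temperature incubation prior to read | measured by = fluorescence polarization (mP) | evaluation = percent inhibition from loss of millipolarization | control set = unlabelled peptide and DMSO controls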
Dyrk1A ADPGlo: rat Dyrk1A kinase inhibitors, primary screen, biochemical, single point, plate reader. Dual specificity tyrosine-phosphorylation-regulated kinase 1A (Rattus norvegicus), Q63470. ADP-Glo luminescence, NFATc1 peptide. inhibition, % at 12.5 µM. hit rate 0.43% among 310,000. AID 504441, 2011; in the data active = inhibition above about 50%;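 also: plate controls were vehicle with enzyme for no effect and no enzyme for full effect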
The depositor's hits bear a star; ? = inconclusive; / = not tested or not shown; + = active, no number. Sampled rows, rich in hits. Any-hit rate of the full collection: about 1.4%.

SMILES	PvdQ acylase	CAL PDZ FP-1	TbMetRS inhib	CDK5 inh	CAL PDZ FP-2	Dyrk1A ADPGlo
Cn1c(N)c(C(=O)CSc2nnnn2-c2ccccc2)c(=O)n(C)c1=O	-11.4	-3.5	0.1	-0.8	0.8	-1.3
C[C@@H]1CN([C@@H](C)CO)C(=O)CCCn2nncc2CO[C@H]1CN(C)C(=O)c1ccc(N2CCN(C)CC2)cc1	/	/	-1.7	/	/	/
CCN1CC2=C(OC(N)=C(C#N)C2c2cccs2)/C(=C/c2cccs2)C1 (stereo unspecified)	-9.6	43.4*	-0.8	0.4	-0.3	1.0
CCSc1nnc(NC(=O)CN2C(=O)NC3(CCCC3)C2=O)s1	-6.6	78.1*	-0.4	-1.4	0.4	0.1
C=CC(=O)Nc1cccc(Nc2nc(N[C@H]3CC[C@H](N(C)C)CC3)nc3c2ncn3C(C)C)c1	3.0	-1.9	-0.3	83.2*	3.1	88.2*
O=C(NC(c1ccccc1)c1ccsc1)C1CCN(CCOc2ccc(Cl)cc2Cl)CC1 (stereo unspecified)	/	/	-0.1	/	/	/
CC(=O)N1c2ccc(S(=O)(=O)N3CCCC(C(=O)NCc4ccccc4Cl)C3)cc2CC1C (stereo unspecified)	-9.2	-3.5	0.4	-0.3	-1.4	-2.4
Cc1ccc(S(=O)(=O)N2C3CC(c4ccccc4)N(S(=O)(=O)c4ccccc4Cl)CC3C(=O)C[C@H]2c2ccccc2)cc1 (stereo partly specified)	/	/	-0.3	/	/	/
CCc1nc2ccc(C(=O)NCc3ccc(OC)cc3)cn2c1N(C)CCC(C)C	/	/	-0.3	/	/	/
COC(=O)c1cc(S(=O)(=O)NCCc2ccc(SC)cc2)c[nH]1	-18.9	75.6*	-0.2	0.7	-1.2	-1.5
CC(C)(C)NC(=O)c1cc(Cl)ccc1[N+](=O)[O-]	36.2*	-2.9	0.3	-1.3	0.3	-1.0
O=C(C[C@H]1C[C@@H]2c3cc(NC(=O)Nc4ccccc4)ccc3O[C@@H]2[C@@H](CO)O1)NCC1CC1	/	/	4.5	/	/	/
CCOc1ccc(-c2nnc(SCC(=O)O)n2Cc2ccccc2)cc1	-12.5	-3.7	-0.3	-2.9	/	1.9
Cc1ccc2cccc(NC(=O)c3ccc(Br)o3)c2n1	-7.9	70.4*	-0.4	0.8	-1.2	5.5
CCCc1nc2nc(C)c(NS(=O)(=O)c3ccc(C)c(C)c3)c(=O)n2[nH]1	/	/	-0.1	/	/	/
CCc1nnc(NS(=O)(=O)c2ccc(N3C(=O)c4ccccc4C3=O)cc2)s1	-13.7	84.4*	-0.2	-1.0	-1.1	-1.0
S=C(Nc1ccc(-c2nc3ccccc3[nH]2)cc1)Nc1cccnc1	-11.1	42.7*	-0.1	3.9	-2.0	15.2
CC1C(=O)N(Cc2cn(Cc3ccco3)nn2)CCS(=O)(=O)N1Cc1ccc(-c2ccc(Cl)cc2)cc1 (stereo unspecified)	/	/	-0.4	/	/	/
CC1(C(=O)NS(=O)(=O)c2ccc(Br)cc2)CCN1C(=O)Cc1ccsc1 (stereo unspecified)	/	/	0.2	/	/	/
Cc1ccc2nc(-c3ccc4c(c3)OCCO4)cn2c1	90.8*	-3.3	-0.7	1.4	-3.4	3.4
O=C(Nc1ccccc1)c1cc(C2CCCCN2C(=O)OCCF)on1 (stereo unspecified)	/	/	-0.3	/	/	/
Cc1nn(C)c(C)c1C(C)NC(=O)c1cc(COc2ccc(F)c(F)c2)on1 (stereo unspecified)	-3.9	40.2*	-0.2	-0.2	-0.5	-3.3
O=C(Cc1cccc2ccccc12)Nc1cc(C(=O)O)cc(C(=O)O)c1	-10.5	44.2*	-1.4	-0.1	-0.6	1.0
O=C(Nc1nc2c(Br)cc(Br)cc2c(=O)s1)C1CCC1	-17.4	36.6*	0.1	0.1	-0.5	12.8
COCCN(C(=O)COC(=O)CCc1nc2ccccc2s1)c1c(N)n(Cc2ccccc2)c(=O)[nH]c1=O	2.0	-4.4	0.2	-1.1	-2.2	-4.0
SMILES	PvdQ acylase	CAL PDZ FP-1	TbMetRS inhib	CDK5 inh	CAL PDZ FP-2	Dyrk1A ADPGlo
CC(=O)Nc1ccc(S(=O)(=O)NC(CC(=O)NCCC2=CCCCC2)C(C)C)cc1 (stereo unspecified)	-11.0	44.7*	-1.0	-1.5	-0.2	5.8
N/C(=N\OC(=O)Cc1ccccc1[N+](=O)[O-])c1cccnc1	-16.0	76.6*	0.5	0.1	/	-0.1
O=S(=O)(c1ccc2c(c1)CCCN2)N1CCCC1	-13.0	58.3*	-0.3	2.5	-0.4	3.7
CCCOC(=O)CN1C(=O)c2ccccc2C1=O	-10.1	-2.7	-0.3	0.8	-2.8	-3.1
Cc1ccccc1N1CC(O)(c2cccs2)[N+]2=C1CCCC2 (stereo unspecified)	-11.4	86.5*	-0.1	-0.8	6.2	2.2
CCOc1ccc2nc3cc(N=Nc4ccc(N)nc4N)ccc3c(N)c2c1	23.1	9.8	-0.4	61.8*	56.1*	5.7
COC(=O)c1ccc(OCc2nn[nH]n2)cc1	-7.4	60.8*	-0.4	-0.1	-1.8	4.9
Cc1nc(/C(N)=N/OC(=O)c2ccccc2Cl)c(C(F)(F)F)o1	-6.6	68.4*	-0.5	0.7	-1.2	2.4
COc1ccc2[nH]c3nc(SCC(=O)Nc4cccc(NC(C)=O)c4)nnc3c2c1	5.2	-5.9	3.6	-1.5	-1.1	/
CCNC(=O)COc1ccc(CC)cc1	-4.5	1.3	-0.5	1.5	-2.7	-0.9
Cc1cccc(C)c1NC(=O)C(c1ccnc2ccccc12)N1CCN(CCN(C)C)CC1 (stereo unspecified)	/	/	-0.7	/	/	/
CCn1c(SCC(=O)Nc2ccc(OC)c(OC)c2)nnc1-c1cccs1	-12.8	-2.5	0.0	-0.6	-0.9	-1.6
Nc1nc(Cl)cc(N2CCC(c3cc(-c4ccc(Cl)cc4Cl)n[nH]3)CC2)n1	-13.7	-4.6	21.0*	-1.7	-0.2	-4.1
CN(C)C1(CNC(=O)C2CCC(=O)N(CCc3ccc(Cl)cc3)C2)CCCCC1 (stereo unspecified)	-4.3	-4.9	-0.4	-0.7	87.9*	1.9
CCn1cc(CNC(=O)c2ccc(OC3CCN(Cc4ccccn4)CC3)cc2)cn1	-3.2	-3.9	-0.2	0.0	-0.3	-3.2
COc1ccc(-c2nnc(SCC(=O)O)n2Cc2ccccc2)cc1	-6.9	56.7*	-0.6	0.4	-0.1	-3.8
COc1ccc(S(=O)(=O)N2CCCCC2c2cc(C(=O)NCc3ccccc3)no2)cc1 (stereo unspecified)	/	/	-0.2	/	/	/
COc1ccc(S(=O)(=O)N2CCCCCC2)cc1C(=O)OC(C)C(N)=O (stereo unspecified)	-12.2	+	-0.2	-0.9	0.4	6.8
COc1cnc(-c2ccccn2)nc1N(C)C	-9.5	72.7*	0.7	-5.6	-0.4	0.4
Cc1ccc(C)c2sc(NC(=O)C3CC3)nc12	-19.1	2.6	-0.1	-0.3	-1.5	3.5
C[C@H](CO)N1C[C@H](C)[C@@H](CN(C)C(=O)Nc2ccccc2)Oc2ccc(NC(=O)Nc3ccccc3)cc2C1=O	-3.8	-8.3	3.3	-1.3	-2.2	/
